For data set [1], the target named is T1, Solute carrier family 22 member 7 (Rattus norvegicus, UniProt Q5RLM2).
T1 sequence (Q5RLM2 whole entry): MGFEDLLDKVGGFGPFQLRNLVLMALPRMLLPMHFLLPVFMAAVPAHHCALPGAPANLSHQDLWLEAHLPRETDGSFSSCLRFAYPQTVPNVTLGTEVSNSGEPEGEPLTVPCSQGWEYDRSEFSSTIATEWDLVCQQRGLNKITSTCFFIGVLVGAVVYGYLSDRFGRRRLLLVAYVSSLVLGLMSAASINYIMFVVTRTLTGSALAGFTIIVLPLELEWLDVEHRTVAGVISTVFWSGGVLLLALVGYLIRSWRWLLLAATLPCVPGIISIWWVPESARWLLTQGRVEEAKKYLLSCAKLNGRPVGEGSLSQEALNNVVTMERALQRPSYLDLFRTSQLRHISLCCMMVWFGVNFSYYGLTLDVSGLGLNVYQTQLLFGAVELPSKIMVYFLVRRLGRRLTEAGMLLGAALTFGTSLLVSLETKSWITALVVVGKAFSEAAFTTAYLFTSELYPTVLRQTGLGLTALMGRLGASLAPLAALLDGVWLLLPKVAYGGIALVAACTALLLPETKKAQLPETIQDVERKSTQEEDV
The data set can be described thus: TP_TRANSPORTER: inhibition of Salicylate uptake (salicylate: 1 uM, Enalapril: 1000 uM) in Xenopus laevis oocytes. It counts as functional, cell-based. The following applies: oocyte. A digest of the protocol:
(§1)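 Rat liver NLT/OAT2 (L5) cRNA (10 ng capped) was injected into defolliculated oocytes, which were kept 2–3 days at 18°C in gentamicin Barth's, pH 7.4. Uptake of 1 μM [14C]salicylate was measured in ND96 (pH 7.4) at room temperature, with or without inhibitor (1 mM; BSP 250 μM). Results are % of L5-mediated uptake without inhibitor, mean±S.E.M., n=5–8 oocytes.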

The target of data set [2] is T1, Solute carrier family 22 member 7. The experiment in a line: (§2) TP_TRANSPORTER: uptake in Xenopus laevis oocytes. Format: functional, cell-based. To be noted: oocyte. A digest of the protocol: (§3)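 Oocytes were injected with 10 ng capped L5 cRNA or left as controls, then held 2–3 days at 18°C. Radiolabeled substrates ([14C]α-ketoglutarate 7 μM, [3H]PGE2 6 nM, [3H]methotrexate 1 μM, [14C]acetylsalicylate 20 μM, [14C]PAH 20 μM) were taken up for 1 h in ND96, pH 7.4, at room temperature. Mean±S.E.M., n=5–8.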

Data set [3] shares this target. The data set can be described thus: TP_TRANSPORTER: inhibition of Salicylate uptake (salicylate: 1 uM, Cefoperazone: 1000 uM) in Xenopus laevis oocytes. It counts as functional, cell-based. The following applies: oocyte. The procedure, abridged: as §1
The target is the same in data set [4]. The experiment in a line: TP_TRANSPORTER: inhibition of Salicylate uptake (salicylate: 1 uM, ICG: 1000 uM) in Xenopus laevis oocytes. Format: functional, cell-based. The following applies: oocyte. The procedure, abridged: as §1
Data set [5] has the same target. The data set can be described thus: TP_TRANSPORTER: inhibition of Salicylate uptake (salicylate: 1 uM, Rifampicin: 1000 uM) in Xenopus laevis oocytes. To be noted: oocyte. It counts as functional, cell-based. A digest of the protocol:
as §1

Data set [6] has the same target. The data set can be described thus: TP_TRANSPORTER: inhibition of Salicylate uptake (salicylate: 1 uM, BSP: 250 uM) in Xenopus laevis oocytes. Format: functional, cell-based. The following applies: oocyte. A digest of the protocol: as §1
Substrate in data set [7]: O=C(O)CCC(=O)C(=O)O
The data set is described as §2. It counts as functional, cell-based, Oocyte. A digest of the protocol: as §3

Substrate in data set [8]: O=C(O)c1ccccc1O
The data set can be described thus: cells, lysate or membranes named.

One may read the Km as the concentration of substrate that gives half-maximal velocity.

As to `CCOC(=O)[C@H](CCc1ccccc1)N[C@@H](C)C(=O)N1CCC[C@H]1C(=O)O`, the Activity entry in data set [1] is “inhibitor [(at a rough estimate) 80 % of control]”.

As to `Nc1ccc(C(=O)NCC(=O)O)cc1` [AMINOHIPPURIC ACID], the Activity result in data set [2] was “substrate [+]”.

Take `CC(=O)Oc1ccccc1C(=O)O` [ASPIRIN]: in data set [2], the Activity result was “substrate [+]”.

As to `CCN1CCN(C(=O)N[C@@H](C(=O)N[C@@H]2C(=O)N3C(C(=O)O)=C(CSc4nnnn4C)CS[C@H]23)c2ccc(O)cc2)C(=O)C1=O` [CEFOPERAZONE], the Activity result in data set [3] was “inhibitor [(at a rough estimate) 15 % of control]”.

`CCCCC[C@H](O)/C=C/[C@H]1[C@H](O)CC(=O)[C@@H]1C/C=C\CCCC(=O)O` [DINOPROSTONE]: the Activity result in data set [2] is “substrate [+]”.

In the case of `CC1(C)C(/C=C/C=C/C=C/C=C2/N(CCCCS(=O)(=O)[O-])c3ccc4ccccc4c3C2(C)C)=[N+](CCCCS(=O)(=O)[O-])c2ccc3ccccc3c21.[Na+]` [INDOCYANINE GREEN], in data set [4], the Activity result is “inhibitor [(at a rough estimate) 10 % of control]”.

For `CN(Cc1cnc2nc(N)nc(N)c2n1)c1ccc(C(=O)N[C@@H](CCC(=O)O)C(=O)O)cc1` [METHOTREXATE], the Activity entry in data set [2] is “substrate [+]”.

For the molecule `CO[C@H]1/C=C/O[C@@]2(C)Oc3c(C)c(O)c4c(O)c(c(/C=N/N5CCN(C)CC5)c(O)c4c3C2=O)NC(=O)/C(C)=C\C=C\[C@H](C)[C@H](O)[C@@H](C)[C@@H](O)[C@@H](C)[C@H](OC(C)=O)[C@@H]1C` [RIFAMPIN], the Activity result in data set [5] is “inhibitor [(at a rough estimate) 15 % of control]”.

For `O=C1OC(c2ccc(O)c(S(=O)(=O)[O-])c2)(c2ccc(O)c(S(=O)(=O)[O-])c2)c2c(Br)c(Br)c(Br)c(Br)c21.[Na+].[Na+]` [SULFOBROMOPHTHALEIN SODIUM], the Activity entry in data set [6] is “inhibitor [(at a rough estimate) <5 % of control]”.

As for `CC[N+](CC)(CC)CC` [TETRYLAMMONIUM], in data set [2], the Activity entry is “is not a substrate [-]”.

B1: Solute carrier family 22 member 7 (Rattus norvegicus) (protein)
chain: T1 sequence (Q5RLM2 whole entry)
B1: the Km was found to be 17.8 µM in data set [7] and 88.8 µM in data set [8].
